Measured values as given in ChEMBL document CHEMBL1126205, “Novel spirosuccinimides with incorporated isoindolone and benzisothiazole 1,1-dioxide moieties as aldose reductase inhibitors and antihyperglycemic agents” (1992).
The source made the active and inactive calls. The calls are words filed in the database; no cut-off is given here.

Columns and labels:
[1] = biological target: Aldo-keto reductase family 1 member B1 (Bos taurus) (UniProt P16116); assay: In vitro aldose reductase inhibitory activity measured by NADPH-dependent inhibition of glyceraldehyde reduction in a partially purified bovine lens preparation at 10E-6 M
Procedure, shortened: (§1)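 Aldose reductase partially purified from bovine lens. Inhibition of NADPH-dependent glyceraldehyde reduction is measured at the single stated concentration and reported as percent inhibition, the mean of two determinations.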

Rattus norvegicus [2] = assay: In vivo galactitol inhibitory activity measured by its ability to inhibit galactitol accumulation in sciatic nerve at 6 mg/Kg/day; NS=Not significant (% Inhibition); assay type: functional, organism-based
Procedure, shortened: (§2)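 Rats (n = 6) fed 20% galactose for 4 days, with compound given in the diet at the stated daily dose. Galactitol accumulation was measured in lens, sciatic nerve and diaphragm, and % inhibition was taken versus the nontreated group. Means are from three to eight drug-treated tissue samples. Dunnett's multiple comparison test was applied, with p > 0.05 reported as not significant.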

Rattus norvegicus [3] = assay: In vivo galactitol inhibitory activity measured by its ability to inhibit galactitol accumulation in diaphragm at 3 mg/Kg/day; NS=Not significant (% Inhibition); assay type: functional, organism-based
Procedure, shortened: (§3)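 Rats (n = 6) fed 20% galactose for 4 days, with compound given in the diet at the stated mg/kg per day. Galactitol accumulation in lens, sciatic nerve or diaphragm is scored as percent inhibition versus the non-treated group, as means of 3–8 drug-treated tissue samples. Dunnett's multiple comparison test applies; NS means p > 0.05.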

Mus musculus = assay: Antihyperglycemic activity measured as percent decrease in mice plasma glucose at 100 mg/Kg/day; assay type: functional
Procedure, shortened: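 Male db/db (C57BL/KsJ) mice, 4–6 per group, dosed at 100 mg/kg per day. Plasma glucose of the drug-treated group is expressed as percent decrease relative to a vehicle-treated control group. Values are mean ± SE, with p < 0.05 marked.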

Rattus norvegicus [4] = assay: In vivo galactitol inhibitory activity measured by its ability to inhibit galactitol accumulation in sciatic nerve at 9 mg/Kg/day; NS=Not significant (% Inhibition); assay type: functional, organism-based; procedure, shortened: as §2
Rattus norvegicus [5] = assay: In vivo galactitol inhibitory activity measured by its ability to inhibit galactitol accumulation in lens at 3 mg/Kg/day; NS=Not significant (% Inhibition); assay type: functional, organism-based; settings: Lens of camera-type eye; procedure, shortened: as §3
Rattus norvegicus [6] = assay: In vivo galactitol inhibitory activity measured by its ability to inhibit galactitol accumulation in lens at 9 mg/Kg/day; NS=Not significant (% Inhibition); assay type: functional, organism-based; settings: Lens of camera-type eye; procedure, shortened: as §2
Rattus norvegicus [7] = assay: In vivo galactitol inhibitory activity measured by its ability to inhibit galactitol accumulation in lens at 6 mg/Kg/day; NS=Not significant (% Inhibition); assay type: functional, organism-based; settings: Lens of camera-type eye; procedure, shortened: as §3
[8] = biological target: Aldo-keto reductase family 1 member B1 (Bos taurus) (UniProt P16116); assay: In vitro aldose reductase inhibitory activity measured by NADPH-dependent inhibition of glyceraldehyde reduction in a partially purified bovine lens preparation at 10E-7 M; procedure, shortened: as §1
Rattus norvegicus [9] = assay: In vivo galactitol inhibitory activity measured by its ability to inhibit galactitol accumulation in sciatic nerve at 3 mg/Kg/day; assay type: functional; procedure, shortened: as §2
Rattus norvegicus [10] = assay: In vivo galactitol inhibitory activity measured by its ability to inhibit galactitol accumulation in diaphragm at 6 mg/Kg/day; NS=Not significant (% Inhibition); assay type: functional, organism-based; procedure, shortened: as §3
Rattus norvegicus [11] = assay: In vivo galactitol inhibitory activity measured by its ability to inhibit galactitol accumulation in diaphragm at 9 mg/Kg/day; NS=Not significant (% Inhibition); assay type: functional, organism-based; procedure, shortened: as §3
Rattus norvegicus [12] = assay: In vivo galactitol inhibitory activity measured by its ability to inhibit galactitol accumulation in lens at 32 mg/Kg/day; assay type: functional; settings: Lens of camera-type eye; procedure, shortened: as §3
Rattus norvegicus [13] = assay: In vivo galactitol inhibitory activity measured by its ability to inhibit galactitol accumulation in sciatic nerve at 32 mg/Kg/day; assay type: functional; procedure, shortened: as §2
Rattus norvegicus [14] = assay: In vivo galactitol inhibitory activity measured by its ability to inhibit galactitol accumulation in diaphragm at 109 mg/Kg/day; assay type: functional; procedure, shortened: as §3
Rattus norvegicus [15] = assay: In vivo galactitol inhibitory activity measured by its ability to inhibit galactitol accumulation in sciatic nerve at 109 mg/Kg/day; NS=Not significant (% Inhibition); assay type: functional, organism-based; procedure, shortened: as §2
Rattus norvegicus [16] = assay: In vivo galactitol inhibitory activity measured by its ability to inhibit galactitol accumulation in lens at 109 mg/Kg/day; NS=Not significant (% Inhibition); assay type: functional, organism-based; settings: Lens of camera-type eye; procedure, shortened: as §3
Rattus norvegicus [17] = assay: In vivo galactitol inhibitory activity measured by its ability to inhibit galactitol accumulation in sciatic nerve at 66 mg/Kg/day; assay type: functional; procedure, shortened: as §2
Rattus norvegicus [18] = assay: In vivo galactitol inhibitory activity measured by its ability to inhibit galactitol accumulation in diaphragm at 66 mg/kg/day; assay type: functional; procedure, shortened: as §3
Rattus norvegicus [19] = assay: In vivo galactitol inhibitory activity measured by its ability to inhibit galactitol accumulation in lens at 66 mg/Kg/day; assay type: functional; settings: Lens of camera-type eye; procedure, shortened: as §2
Rattus norvegicus [20] = assay: In vivo galactitol inhibitory activity measured by its ability to inhibit galactitol accumulation in sciatic nerve at 4 mg/Kg/day; assay type: functional; procedure, shortened: as §2
Rattus norvegicus [21] = assay: In vivo galactitol inhibitory activity measured by its ability to inhibit galactitol accumulation in diaphragm at 4 mg/Kg/day; assay type: functional; procedure, shortened: as §3
Rattus norvegicus [22] = assay: In vivo galactitol inhibitory activity measured by its ability to inhibit galactitol accumulation in lens at 4 mg/Kg/day; assay type: functional; settings: Lens of camera-type eye; procedure, shortened: as §3
Rattus norvegicus [23] = assay: In vivo galactitol inhibitory activity measured by its ability to inhibit galactitol accumulation in sciatic nerve at 3 mg/Kg/day; NS=Not significant; assay type: functional, organism-based; procedure, shortened: as §2
Rattus norvegicus [24] = assay: In vivo galactitol inhibitory activity measured by its ability to inhibit galactitol accumulation in lens at 3 mg/Kg/day; NS=Not significant; assay type: functional, organism-based; settings: Lens of camera-type eye; procedure, shortened: as §3
Rattus norvegicus [25] = assay: In vivo galactitol inhibitory activity measured by its ability to inhibit galactitol accumulation in diaphragm at 3 mg/Kg/day; NS=Not significant; assay type: functional, organism-based; procedure, shortened: as §3
Rattus norvegicus [26] = assay: In vivo galactitol inhibitory activity measured by its ability to inhibit galactitol accumulation in diaphragm at 97 mg/kg/day; assay type: functional; procedure, shortened: as §3
Rattus norvegicus [27] = assay: In vivo galactitol inhibitory activity measured by its ability to inhibit galactitol accumulation in sciatic nerve at 97 mg/kg/day; assay type: functional; procedure, shortened: as §2
Rattus norvegicus [28] = assay: In vivo galactitol inhibitory activity measured by its ability to inhibit galactitol accumulation in lens at 97 mg/Kg/day; NS=Not significant (% Inhibition); assay type: functional, organism-based; settings: Lens of camera-type eye; procedure, shortened: as §2
Rattus norvegicus [29] = assay: In vivo galactitol activity by measuring its ability to inhibit galactitol accumulation in sciatic nerve at 6 mg/Kg/day; NS=Not significant (% Inhibition); assay type: functional, organism-based; procedure, shortened: as §3

`CN1C(=O)c2c(Cl)cccc2C12CC(=O)NC2=O` (configuration not stated) was tested, and the inhibition [1] was 65%, the inhibition (Rattus norvegicus [2]) was “inactive” and the inhibition (Rattus norvegicus [3]) was “inactive”. The Decrease (Mus musculus) was under 15%, the inhibition (Rattus norvegicus [4]) was “inactive” and the inhibition (Rattus norvegicus [5]) was “inactive”. For the same compound, the inhibition (Rattus norvegicus [6]) was “inactive”, the inhibition (Rattus norvegicus [7]) was “inactive” and the inhibition [8] was 29%. The inhibition in vivo at 3 mg/kg/day (Rattus norvegicus [9]) was 21%, the inhibition (Rattus norvegicus [10]) was “inactive” and the inhibition (Rattus norvegicus [11]) was “inactive”.
`CN1C(=O)c2cccc(Cl)c2C12CC(=O)NC2=O` (configuration not stated) showed an inhibition [1] of 57%, an inhibition [8] of 19% and an inhibition in vivo at 32 mg/kg/day (Rattus norvegicus [12]) of 13%. The inhibition in vivo at 32 mg/kg/day (Rattus norvegicus [13]) was 32%.
`O=C1CC2(C(=O)N1)c1ccccc1C(=O)N2Cc1ccc(Cl)c(Cl)c1` (configuration not stated) was tested, and the inhibition [1] was 45%, the inhibition in vivo at 109 mg/kg/day (Rattus norvegicus [14]) was 33% and the Decrease (Mus musculus) was 21%. For the same compound, the inhibition (Rattus norvegicus [15]) was “inactive”, the inhibition [8] was 18% and the inhibition (Rattus norvegicus [16]) was “inactive”.
Compound `CN1C(=O)c2ccccc2C12CC(=O)NC2=O` (configuration not stated) has an inhibition [1] of 45%, an inhibition in vivo at 66 mg/kg/day (Rattus norvegicus [17]) of 63% and a Decrease (Mus musculus) of under 15%. For the same compound, the inhibition in vivo at 66 mg/kg/day (Rattus norvegicus [18]) was 58%, the inhibition [8] was 11% and the inhibition in vivo at 66 mg/kg/day (Rattus norvegicus [19]) was 32%.
`O=C1NC(=O)[C@@]2(CCOc3ccc(F)cc32)N1` [SORBINIL] gave an inhibition in vivo at 4 mg/kg/day (Rattus norvegicus [20]) of 55%, an inhibition in vivo at 4 mg/kg/day (Rattus norvegicus [21]) of 69% and an inhibition in vivo at 4 mg/kg/day (Rattus norvegicus [22]) of 20%.
`CCN1C(=O)c2ccc(Cl)cc2C12CC(=O)NC2=O` (configuration not stated) was tested, and the inhibition [1] was 37%, the inhibition (Rattus norvegicus [23]) was “inactive” and the inhibition (Rattus norvegicus [24]) was “inactive”. The Decrease (Mus musculus) was under 15%, the inhibition [8] was 14% and the inhibition (Rattus norvegicus [25]) was “inactive”.
With `O=C1CC2(C(=O)N1)c1cc(Cl)ccc1C(=O)N2Cc1ccc(Br)cc1F` (configuration not stated) the inhibition [1] was 70%, the Decrease (Mus musculus) was under 15% and the inhibition in vivo at 97 mg/kg/day (Rattus norvegicus [26]) was 30%. The inhibition in vivo at 97 mg/kg/day (Rattus norvegicus [27]) was 24%, the inhibition (Rattus norvegicus [28]) was “inactive” and the inhibition [8] was 13%.
In the case of `CN1C(=O)c2ccc(Cl)cc2C12CC(=O)NC2=O` (single isomer, unassigned; (-)), the inhibition [1] is reported as 33%, the inhibition (Rattus norvegicus [29]) is reported as “inactive” and the inhibition (Rattus norvegicus [7]) is reported as “inactive”. For the same compound, the inhibition [8] was 0%.
